This passage reports activation factor results from PubChem BioAssay AID1216 (Sanford-Burnham Center for Chemical Genomics, 2008).

The whole screen tested about 190,000 compounds, of which about 660 (0.35%) were called active. The entries come from a sample that favours actives as a whole. Unmarked numbers belong to inactive results.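 Rule for the calls: active = activation factor of 2 or more at 20 µM; inactive = the rest.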

Chain of Mannose-6-phosphate isomerase (Homo sapiens) (P34949 whole entry, looked up): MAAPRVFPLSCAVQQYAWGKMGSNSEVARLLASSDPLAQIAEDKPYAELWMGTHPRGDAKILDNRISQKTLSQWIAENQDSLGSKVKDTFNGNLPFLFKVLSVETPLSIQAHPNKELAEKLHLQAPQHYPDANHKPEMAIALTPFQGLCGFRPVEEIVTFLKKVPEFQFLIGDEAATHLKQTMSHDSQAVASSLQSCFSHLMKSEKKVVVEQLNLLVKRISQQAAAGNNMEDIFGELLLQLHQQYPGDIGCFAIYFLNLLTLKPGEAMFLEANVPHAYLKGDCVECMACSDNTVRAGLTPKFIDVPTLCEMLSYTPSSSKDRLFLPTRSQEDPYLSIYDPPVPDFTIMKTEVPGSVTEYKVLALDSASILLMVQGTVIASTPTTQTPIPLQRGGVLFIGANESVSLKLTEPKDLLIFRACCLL

The assay concerns the target Mannose-6-phosphate isomerase (Homo sapiens) (UniProt P34949). As to the kind of experiment: MPI activation at elevated mannose 6-phosphate – biochemical, fluorescence intensity, near-saturating mannose 6-phosphate, primary screen (AID 1216). The conditions noted are these: coupled PMI enzyme assay, resazurin fluorescence, 20 min; at 20 µM; active compounds read high. In a few lines: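 Test system: human PMI in coupled enzyme assay; Input: PMI at 15 ng/mL final; Medium: HEPES buffer, pH 7.4; Schedule: 20 min incubation at room temperature; Technique: resorufin fluorescence at Ex 544/Em 590 nm; Compound: 20 µM single dose; Probe or stimulus: Near-saturating mannose-6-phosphate, 1.0 mM.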
A general note: Resazurin is reduced to fluorescent resorufin, in cell work by metabolically active cells.
For the molecule `Cc1ccc2c(c1)=C/C(=C\c1c(O)[nH]c(=O)[nH]c1=O)C(=O)N=2`, the activation factor was 0.5. Turning to `O=C1N=c2ccccc2=C/C1=C\c1c(O)[nH]c(=S)[nH]c1=O`, the activation factor is 2.1 (active).

For `COc1ccccc1N=Nc1c(O)[nH]c(=S)[nH]c1=O`, the activation factor is 0.9.

For `O=C(CSC1c2ccccc2-c2ccccc21)N/N=C/c1ccccc1`, the activation factor was 0.9.

For the molecule `Cc1cccc(OP(=O)(Oc2cccc(C)c2)OC(c2ccccc2)C(F)(F)F)c1` (stereo not given), the activation factor is 0.9.
